Tests used:
[1] = molecular target: Gonadotropin-releasing hormone receptor (Homo sapiens, UniProt P30968, F313L); assay: Displacement of [125I]-His5, D-Tyr6]GnRH from mutant GnRHR, GnRHR F313L
Method in brief: (§1)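 Human GnRH-R (wild type or site-directed point mutant) was transiently expressed in COS-7 cells by electroporation, with cells cultured 36-48 h before membranes were prepared. Membranes (5-20 µg per point) were incubated 2 h at room temperature with 0.3 nM tracer and varying competitor in HEPES pH 7.5, 150 mM NaCl, 0.1% BSA, then filtered and counted.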

[2] = molecular target: Gonadotropin-releasing hormone receptor (Homo sapiens, UniProt P30968, N315D); assay: Displacement of [125I]-His5, D-Tyr6]GnRH from mutant GnRHR, GnRHR N315D; method in brief: as §1
Chain of Gonadotropin-releasing hormone receptor (Homo sapiens, UniProt P30968, N315D) (P30968 whole entry N315D): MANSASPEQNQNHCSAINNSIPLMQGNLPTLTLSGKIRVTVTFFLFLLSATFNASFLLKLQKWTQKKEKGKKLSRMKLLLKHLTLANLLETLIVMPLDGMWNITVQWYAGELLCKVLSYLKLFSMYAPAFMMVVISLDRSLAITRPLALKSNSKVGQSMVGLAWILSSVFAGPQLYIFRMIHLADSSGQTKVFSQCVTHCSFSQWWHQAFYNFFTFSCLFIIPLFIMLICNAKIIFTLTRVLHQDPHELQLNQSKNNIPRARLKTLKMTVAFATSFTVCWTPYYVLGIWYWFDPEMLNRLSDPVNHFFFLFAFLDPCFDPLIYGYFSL

[3] = molecular target: Gonadotropin-releasing hormone receptor (Homo sapiens, UniProt P30968, M24T); assay: Displacement of [125I]-His5, D-Tyr6]GnRH from mutant GnRHR, GnRHR M24T; method in brief: as §1
Chain of Gonadotropin-releasing hormone receptor (Homo sapiens, UniProt P30968, M24T) (P30968 whole entry M24T): as the sequence (P30968 whole entry N315D) above, with M24T, D315N counted along it

[4] = molecular target: Gonadotropin-releasing hormone receptor (Homo sapiens, UniProt P30968, E295A); assay: Displacement of [125I]-His5, D-Tyr6]GnRH from mutant GnRHR, GnRHR E295A; method in brief: as §1
Chain of Gonadotropin-releasing hormone receptor (Homo sapiens, UniProt P30968, E295A) (P30968 whole entry E295A): as the sequence (P30968 whole entry N315D) above, with E295A, D315N counted along it

[5] = molecular target: Gonadotropin-releasing hormone receptor (Homo sapiens, UniProt P30968, L117A); assay: Displacement of [125I]-His5, D-Tyr6]GnRH from mutant GnRHR, GnRHR L117A; method in brief: as §1
Chain of Gonadotropin-releasing hormone receptor (Homo sapiens, UniProt P30968, L117A) (P30968 whole entry L117A): as the sequence (P30968 whole entry N315D) above, with L117A, D315N counted along it

[6] = molecular target: Gonadotropin-releasing hormone receptor (Homo sapiens, UniProt P30968, Q189P); assay: Displacement of [125I]-His5, D-Tyr6]GnRH from mutant GnRHR, GnRHR Q189P
Chain of Gonadotropin-releasing hormone receptor (Homo sapiens, UniProt P30968, Q189P) (P30968 whole entry Q189P): as the sequence (P30968 whole entry N315D) above, with Q189P, D315N counted along it

[7] = molecular target: Gonadotropin-releasing hormone receptor (Homo sapiens, UniProt P30968, Y290Q); assay: Displacement of [125I]-His5, D-Tyr6]GnRH from mutant GnRHR, GnRHR Y290Q
Chain of Gonadotropin-releasing hormone receptor (Homo sapiens, UniProt P30968, Y290Q) (P30968 whole entry Y290Q): as the sequence (P30968 whole entry N315D) above, with Y290Q, D315N counted along it

[8] = molecular target: Gonadotropin-releasing hormone receptor (Homo sapiens, UniProt P30968, F309L); assay: Displacement of [125I]-His5, D-Tyr6]GnRH from mutant GnRHR, GnRHR F309L; method in brief: as §1
Chain of Gonadotropin-releasing hormone receptor (Homo sapiens, UniProt P30968, F309L) (P30968 whole entry F309L): as the sequence (P30968 whole entry N315D) above, with F309L, D315N counted along it

[9] = molecular target: Gonadotropin-releasing hormone receptor (Homo sapiens, UniProt P30968, S203P); assay: Displacement of [125I]-His5, D-Tyr6]GnRH from mutant GnRHR, GnRHR S203P
Chain of Gonadotropin-releasing hormone receptor (Homo sapiens, UniProt P30968, S203P) (P30968 whole entry S203P): as the sequence (P30968 whole entry N315D) above, with S203P, D315N counted along it

[10] = molecular target: Gonadotropin-releasing hormone receptor (Homo sapiens, UniProt P30968, Y284F); assay: Displacement of [125I]-His5, D-Tyr6]GnRH from mutant GnRHR, GnRHR Y284F
Chain of Gonadotropin-releasing hormone receptor (Homo sapiens, UniProt P30968, Y284F) (P30968 whole entry Y284F): as the sequence (P30968 whole entry N315D) above, with Y284F, D315N counted along it

[11] = molecular target: Gonadotropin-releasing hormone receptor (Homo sapiens, UniProt P30968, Q208E); assay: Displacement of [125I]-His5, D-Tyr6]GnRH from mutant GnRHR, GnRHR Q208E
Chain of Gonadotropin-releasing hormone receptor (Homo sapiens, UniProt P30968, Q208E) (P30968 whole entry Q208E): as the sequence (P30968 whole entry N315D) above, with Q208E, D315N counted along it

Chain of Gonadotropin-releasing hormone receptor (Homo sapiens, UniProt P30968, F313L) (P30968 whole entry F313L): as the sequence (P30968 whole entry N315D) above, with F313L, D315N counted along it

Row | IC50 [1] [nM] | IC50 [2] [nM] | IC50 [3] [nM] | IC50 [4] [nM] | IC50 [5] [nM] | IC50 [6] [nM] | IC50 [7] [nM] | IC50 [8] [nM] | IC50 [9] [nM] | IC50 [10] [nM] | IC50 [11] [nM] | SMILES
1 | 623 | 49.3 | 57.1 | 11.2 | 4.8 | 10.8 | 229 | 60.1 | 41.4 | 28.8 | 6 | COc1c(C)cc(-c2[nH]c3ccc(C(C)(C)C(=O)N(CC(C)C)CC(C)C)cc3c2[C@H](C)CNCCc2ccccc2)cc1C
2 | 5.6 | 1.5 | 4.9 | 1.9 | 4.1 | 1.9 | 192 | 37.7 | 5.4 | 2.8 | 15 | CC(C)C[C@H](NC(=O)[C@@H](Cc1ccc(O)cc1)NC(=O)[C@H](Cc1c[nH]cn1)NC(=O)[C@H](CO)NC(=O)[C@H](Cc1c[nH]c2ccccc12)NC(=O)[C@H](Cc1c[nH]cn1)NC(=O)[C@@H]1CCC(=O)N1)C(=O)N[C@@H](CCCN=C(N)N)C(=O)N1CCC[C@H]1C(=O)NCC(N)=O
